Experimental data as given in paper PMC2888972 (Molecular cancer therapeutics, 2009).

Experiments:
Assay in all cases: Growth inhibition assay
Type in all cases: cell-based, human
Caki-1 cancer = conditions: Caki-1 cancer, 48 h; for efficacy (maximum growth inhibition observed): 1 to 12.5 µmol/L; for EC50: read-out: potency (EC50, concentration needed to induce half maximal efficacy)
How it was run: (§1)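 Stock is 0.01 mol/L in DMSO, kept at −20°C under subdued light. Cells get 1–12.5 µmol/L or equal-volume DMSO, in triplicate, for 48 h. Growth index is mean treated OD over mean control OD, plotted against concentration. Maximal inhibition comes by nonlinear regression from plots of 2–3 independent experiments.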

786-O cancer = conditions: for efficacy (maximum growth inhibition observed): 48 h, 1 to 12.5 µmol/L; for EC50: read-out: potency (EC50, concentration needed to induce half maximal efficacy), 48 h
How it was run: as §1

RTC91696 normal = conditions: RTC91696 normal, 48 h, single experiments; for efficacy (maximum growth inhibition observed): 1 to 12.5 µmol/L; for EC50: read-out: potency (EC50, concentration needed to induce half maximal efficacy)
HK-2 normal = conditions: HK-2 normal, 48 h; for efficacy (maximum growth inhibition observed): 1 to 12.5 µmol/L; for EC50: read-out: potency (EC50, concentration needed to induce half maximal efficacy)
How it was run: as §1

Row | SMILES | efficacy (maximum growth inhibition observed) (Caki-1 cancer) | EC50 (Caki-1 cancer) [µM] | efficacy (maximum growth inhibition observed) (786-O cancer) | EC50 (786-O cancer) [µM] | efficacy (maximum growth inhibition observed) (RTC91696 normal) | EC50 (RTC91696 normal) [µM] | efficacy (maximum growth inhibition observed) (HK-2 normal) | EC50 (HK-2 normal) [µM]
1 | COC(=O)c1ccc(NC(=S)Nc2ccc3c(c2)C(C)(C)CC(C)(C)S3)cc1 [SHetD4] | 38.67% ± 1.50% | 7.56 ± 0.15 | 44.55% ± 17.56% | 5.08 ± 0.71 | 37.74% ± 6.61% | 5.36 ± 0.6 | 43.67% ± 0.44% | 7.42 ± 0.2
2 | CCOC(=O)c1ccc(NC(=O)Nc2ccc3c(c2)C(C)(C)CC(C)(C)S3)cc1 [SHetA4] | 68.92% ± 6.94% | 5.07 ± 0.15 | 45.04% ± 4.80% | 2.56 ± 0.34 | 39.67% ± 2.52% | 7.55 ± 0.51 | 26.35% ± 0.80% | 5.19 ± 0.25
